Common to all, as to type: functional
In experiment [1] the test system is Candida albicans. As to the kind of experiment: Antifungal activity against Candida albicans SC5314 after 48 hrs by broth microdilution method. As to conditions: SC5314, 48 h. An outline of the steps: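 C. albicans SC5314 grown overnight, then set at (2−5) × 10^3 cells/mL in RPMI 1640. Compounds added at final 2 to 128 μg/mL, 35 °C for 48 h, following CLSI M27A3. OD600 read on a plate reader. MIC taken as the concentration giving 80% growth reduction.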
(In general: Dilution methods test growth across graded concentrations, often in twofold steps.)

The test system of experiment [2] is Candida albicans. In words: Fungicidal activity against Candida albicans SC5314 at 16 ug/ml up to 12 hrs by YPD-based colony counting method. Put shortly: (§1)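 Overnight SC5314 cells washed and resuspended at 1 × 10^6 cells/mL in MOPS-buffered RPMI 1640. Compound added at final 8, 16 and 32 μg/mL, shaken at 30 °C. Aliquots taken at 0, 0.5, 1, 2, 3, 4, 5, 6, 7, 8 and 12 h, washed, diluted and plated on YPD agar for viable colony counts. Means ± SD.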

For experiment [3], the system named is Candida albicans. In words: Induction of disruption of plasma membrane integrity in Candida albicans assessed as increase in fluorescence intensity after 3 hrs by propidium iodide-staining based FACS analysis. An outline of the steps:
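Log-phase C. albicans harvested and suspended in RPMI 1640, then treated 3 h at 30 °C (amphotericin B 8 μg/mL as positive control). Stained with 5 μM propidium iodide for 30 min at room temperature. Cell fluorescence measured by flow cytometry.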
(In general: Flow cytometry measures light scatter and fluorescence of single cells or particles in a stream.)

Experiment [4] concerns Candida albicans. As to the kind of experiment: Induction of disruption of plasma membrane integrity in Candida albicans assessed as decrease in fluorescence intensity after 3 hrs by DPH-staining based spectrofluorophotometric analysis. Put shortly:
(§2)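 Cells at 1 × 10^6/mL in YPD treated 3 h (0, 4, 8, 16, 32 μg/mL; amphotericin B 8 μg/mL as positive control). Fixed in 0.37% formaldehyde 30 min, washed in PBS, freeze-thawed in liquid nitrogen. Stained with 1 μM DPH 45 min at 30 °C, washed. Fluorescence read at ex 350/em 450 nm and expressed as relative fluorescence. Means ± SD.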

Experiment [5] deals with Candida albicans. In words: Fungicidal activity against Candida albicans SC5314 at 32 ug/ml up to 2 hrs by YPD-based colony counting method. An outline of the steps: as §1
Experiment [6] deals with Candida albicans. In words: Induction of disruption of plasma membrane integrity in Candida albicans assessed as decrease in fluorescence intensity at 8 ug/ml after 3 hrs by DPH-staining based spectrofluorophotometric analysis. Put shortly: as §2

Structures are written as SMILES. ≈ marks a conversion by molar mass, not a printed value. Calls of active or inactive are those of the source. The calls are words filed in the database; no cut-off is given here. A value given as a limit tells only on which side of the number the result lay.

Broadly, the MIC80 is the lowest concentration that inhibits either 80% of growth or 80% of the strains tested, depending on the study. A higher MIC80 goes with weaker potency. In experiment [1], `COc1c(O)c(-c2ccccc2)cc(O)c1-c1cc(O)ccc1O` came in with an MIC80 of 64 µg/mL (≈ 197 µM).

Take `COC1=C(c2ccccc2)C(=O)c2oc3ccccc3c2C1=O`: the MIC80 in experiment [1] was over 128 µg/mL.

In the case of `COc1c(O)c(-c2ccccc2)cc(O)c1-c1ccc(O)cc1`, the MIC80 in experiment [1] was 16 µg/mL (≈ 51.9 µM).

Consider `COc1c(O)c(-c2ccccc2)cc(O)c1-c1ccccc1`, for which the MIC80 in experiment [1] was over 128 µg/mL.

Turning to `COC1=C(c2ccccc2O)C(=O)C=C(c2ccccc2)C1=O`, the Activity in experiment [2] was 99.8%; in experiment [3] it was “Dose-dependent effect”; in experiment [4], “Dose-dependent effect”. For the same compound, the outcome in experiment [5] was Active. For the same compound, the MIC80 in experiment [1] came out at 8 µg/mL (≈ 26.1 µM).

Compound `COC12Oc3ccc(O)cc3C1(O)C(=O)C=C(c1ccccc1)C2=O` (stereo not drawn) returned an MIC80 in experiment [1] of over 128 µg/mL.

Consider `COC1=C(c2ccc(O)cc2)C(=O)C=C(c2ccccc2)C1=O`, for which the MIC80 in experiment [1] came to 8 µg/mL (≈ 26.1 µM).

As for `C[C@@H]1[C@H](O)[C@@H](C)/C=C/C=C/C=C/C=C/C=C/C=C/C=C/[C@H](O[C@@H]2O[C@H](C)[C@@H](O)[C@H](N)[C@@H]2O)C[C@@H]2O[C@](O)(C[C@@H](O)C[C@@H](O)[C@H](O)CC[C@@H](O)C[C@@H](O)CC(=O)O[C@H]1C)C[C@H](O)[C@H]2C(=O)O`, in experiment [6], the result was Active.

In turn, `COC1=C(c2cc(O)ccc2O)C(=O)C=C(c2ccccc2)C1=O` registered an MIC80 in experiment [1] of 64 µg/mL (≈ 199 µM).

`COC1=C(c2ccccc2)C(=O)C2=C(C1=O)c1ccccc1CO2` [BETULINAN B] registered an MIC80 in experiment [1] of over 128 µg/mL.

In experiment [1], `Oc1cc(-c2ccccc2)c(O)c2c1-c1ccccc1CO2` displayed an MIC80 of over 128 µg/mL.

As to `O=C1C=C(c2ccccc2)C(=O)C2=C1c1ccccc1CO2`, in experiment [1], the MIC80 is over 128 µg/mL.

For the compound `COC1(OC)C2C(=O)C=C(c3ccccc3)C1(O)Oc1ccc(O)cc12` (stereo not drawn), the MIC80 in experiment [1] is over 128 µg/mL.

The compound `COC1=C(c2ccccc2)C(=O)C=C(c2ccccc2)C1=O` [BETULINAN C] displayed an MIC80 in experiment [1] of over 128 µg/mL.

These data come from ChEMBL document CHEMBL3871273, “p-Terphenyl Derivatives from the Endolichenic Fungus Floricola striata” (2016).
